# In ChEMBL document CHEMBL1134293, “Design of selective and soluble inhibitors of tumor necrosis factor-alpha converting enzyme (TACE)” (J Med Chem, 2001):
# Key:
# [1] = target: Disintegrin and metalloproteinase domain-containing protein 17 (Homo sapiens, UniProt P78536); test: Inhibition of TACE using scintillation proximity assay (SPA)
# Interstitial collagenase = target: T1, Interstitial collagenase (Homo sapiens, UniProt P03956); test: Inhibition potency was determined by fluorescence-based peptide assay against matrix metalloprotease-1; parameters: species or system Escherichia coli
# T1 sequence (P03956 whole entry): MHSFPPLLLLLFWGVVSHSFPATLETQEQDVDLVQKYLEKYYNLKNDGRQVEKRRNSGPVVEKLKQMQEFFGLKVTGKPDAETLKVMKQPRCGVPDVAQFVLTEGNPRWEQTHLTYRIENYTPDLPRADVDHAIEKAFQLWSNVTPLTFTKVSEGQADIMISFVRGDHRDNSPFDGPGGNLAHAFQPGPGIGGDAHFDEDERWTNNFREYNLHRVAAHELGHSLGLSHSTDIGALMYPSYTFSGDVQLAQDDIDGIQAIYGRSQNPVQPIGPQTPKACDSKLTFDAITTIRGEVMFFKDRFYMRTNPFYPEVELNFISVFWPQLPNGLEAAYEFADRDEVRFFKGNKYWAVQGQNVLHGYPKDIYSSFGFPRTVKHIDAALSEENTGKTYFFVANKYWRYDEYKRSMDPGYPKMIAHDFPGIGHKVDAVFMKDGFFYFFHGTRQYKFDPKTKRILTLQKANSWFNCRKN
# Summary of the method: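 Recombinant MMP-1 catalytic domain expressed in E. coli, refolded 1 h in 200 mM NaCl, 50 mM Tris, 5 mM CaCl2, 10 μM ZnSO4, 0.01% Brij 35, pH 7.6, and assayed at 1.0 nM in the same buffer. Enzyme preincubated 20 min at room temperature with inhibitor (eleven-point 3-fold dilutions). Reaction started with fluorogenic Dnp-Pro-Cha-Gly-Cys(Me)-His-Ala-Lys(Nma)-NH2; ex 343/em 450 nm; IC50 (nM).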
# [2] = target: Matrix metalloproteinase-9 (Homo sapiens, UniProt P14780); test: Inhibition potency was determined by fluorescence-based peptide assay against matrix metalloprotease-9
# Summary of the method: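 Catalytic domain of proMMP-9 purified from baculovirus-infected T. ni cell media, 0.1 nM in 200 mM NaCl, 50 mM Tris, 5 mM CaCl2, 10 μM ZnSO4, 0.01% Brij 35, pH 7.6. Preincubated with inhibitor 20 min at room temperature; fluorogenic Dnp-Pro-Cha-Gly-Cys(Me)-His-Ala-Lys(Nma)-NH2 added; fluorescence ex 343/em 450 nm; eleven-point 3-fold dilutions give IC50 (nM).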
# Stromelysin-1 = Stromelysin-1 (Homo sapiens, UniProt P08254); test: Inhibition potency was determined by fluorescence-based peptide assay against matrix metalloprotease-3; parameters: species or system Escherichia coli
# Summary of the method: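 Full-length active MMP-3 expressed in E. coli, refolded 1 h in 200 mM NaCl, 50 mM Tris, 5 mM CaCl2, 10 μM ZnSO4, 0.01% Brij 35, pH 7.6, used at 5 nM in the same buffer. Preincubated 20 min at room temperature with inhibitor across eleven 3-fold dilutions, then fluorogenic Dnp-Pro-Cha-Gly-Cys(Me)-His-Ala-Lys(Nma)-NH2 added; product read at ex 343/em 450 nm; IC50 (nM).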
# Mus musculus [3] = test: Inhibition of soluble TNF-alpha production in LPS-Stimulated mice by administration of 40 mg/kg compound per orally; type: functional; details: route oral
# Summary of the method: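 Female C3H/hen mice gavaged at 40 mg/kg (5 mL/kg, homogenized suspension in 0.5% HPMC/0.1% Tween 80) 10 min before ip LPS 0.2 mg/kg in PBS. Killed at 90 min; vena cava plasma TNF-α by ELISA. Percent inhibition vs vehicle group, n = 7 each, 2-sided t-test.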
# [4] = Solubility in simulated gastric fluid; type: physicochemical; details: read-out: S
# Mus musculus [5] = test: Inhibition of soluble TNF-alpha production in LPS-Stimulated mice by administration of 40 mg/kg compound subcutaneously; type: functional; details: sc, route subcutaneous
# Summary of the method: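 Female C3H/hen mice given 40 mg/kg sc (0.2 mL; DMSO stock into 0.9% NaCl/30% Trappsol HPB-20, final 1% DMSO) 10 min before ip LPS 0.2 mg/kg in PBS. Plasma from vena cava at 90 min, TNF-α by ELISA; percent inhibition vs vehicle controls, n = 7 per group, 2-sided t-test.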
# Rattus norvegicus = species: Rattus norvegicus; test: Inhibition of TNF alpha production in rat Zymosan inflammation model; type: functional
# Summary of the method: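 Male Lewis rats given single sc dose (50 mg/kg) as aqueous suspension in 5% EtOH, 5% propylene glycol, 10% Cremephore, 10% Molecusol (5 mL/kg), 10 min before intrapleural zymosan (0.5 mg in 0.25 mL H2O).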
# Sequence of Disintegrin and metalloproteinase domain-containing protein 17 (P78536 whole entry, the tested form may be a part): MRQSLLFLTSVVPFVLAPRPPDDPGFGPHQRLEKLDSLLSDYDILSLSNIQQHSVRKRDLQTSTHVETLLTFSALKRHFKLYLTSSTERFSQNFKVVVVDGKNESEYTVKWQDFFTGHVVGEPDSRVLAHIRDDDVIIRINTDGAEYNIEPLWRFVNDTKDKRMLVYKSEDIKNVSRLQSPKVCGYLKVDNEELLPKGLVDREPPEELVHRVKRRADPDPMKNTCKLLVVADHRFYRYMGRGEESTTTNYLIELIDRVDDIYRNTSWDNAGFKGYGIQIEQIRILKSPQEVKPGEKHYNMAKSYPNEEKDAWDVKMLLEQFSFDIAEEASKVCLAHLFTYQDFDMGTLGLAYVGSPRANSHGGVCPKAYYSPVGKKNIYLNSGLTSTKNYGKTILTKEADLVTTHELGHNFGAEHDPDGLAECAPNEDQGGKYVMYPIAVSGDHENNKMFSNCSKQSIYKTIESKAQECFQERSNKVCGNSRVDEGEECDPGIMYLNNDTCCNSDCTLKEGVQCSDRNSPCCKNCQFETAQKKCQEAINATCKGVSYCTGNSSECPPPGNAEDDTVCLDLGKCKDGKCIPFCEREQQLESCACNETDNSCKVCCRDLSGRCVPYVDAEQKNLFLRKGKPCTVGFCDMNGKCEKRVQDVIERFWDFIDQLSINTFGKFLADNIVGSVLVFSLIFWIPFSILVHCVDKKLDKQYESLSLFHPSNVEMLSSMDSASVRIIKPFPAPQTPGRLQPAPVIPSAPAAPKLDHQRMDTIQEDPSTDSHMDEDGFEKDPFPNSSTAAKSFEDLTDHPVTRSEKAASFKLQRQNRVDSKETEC
# Sequence of Matrix metalloproteinase-9 (P14780 whole entry, the tested form may be a part): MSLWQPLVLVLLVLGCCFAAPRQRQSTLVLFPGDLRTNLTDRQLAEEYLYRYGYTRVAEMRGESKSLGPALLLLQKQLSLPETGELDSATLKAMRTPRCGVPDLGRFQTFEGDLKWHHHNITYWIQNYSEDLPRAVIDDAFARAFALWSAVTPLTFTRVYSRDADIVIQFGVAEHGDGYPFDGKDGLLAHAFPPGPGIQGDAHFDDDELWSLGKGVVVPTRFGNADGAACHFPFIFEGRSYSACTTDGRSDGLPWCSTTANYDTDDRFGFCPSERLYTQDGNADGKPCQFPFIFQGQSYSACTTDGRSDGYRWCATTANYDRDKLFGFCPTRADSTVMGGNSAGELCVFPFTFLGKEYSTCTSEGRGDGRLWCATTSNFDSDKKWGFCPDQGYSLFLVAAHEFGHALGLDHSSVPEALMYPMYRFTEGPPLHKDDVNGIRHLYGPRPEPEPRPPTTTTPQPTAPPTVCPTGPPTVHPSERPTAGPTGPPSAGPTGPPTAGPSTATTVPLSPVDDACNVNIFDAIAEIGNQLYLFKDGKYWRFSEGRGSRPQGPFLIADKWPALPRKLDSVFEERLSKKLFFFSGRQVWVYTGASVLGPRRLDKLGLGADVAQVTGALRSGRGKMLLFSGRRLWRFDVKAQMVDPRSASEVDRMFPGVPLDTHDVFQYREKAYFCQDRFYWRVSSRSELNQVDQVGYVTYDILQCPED
# Sequence of Stromelysin-1 (P08254 whole entry): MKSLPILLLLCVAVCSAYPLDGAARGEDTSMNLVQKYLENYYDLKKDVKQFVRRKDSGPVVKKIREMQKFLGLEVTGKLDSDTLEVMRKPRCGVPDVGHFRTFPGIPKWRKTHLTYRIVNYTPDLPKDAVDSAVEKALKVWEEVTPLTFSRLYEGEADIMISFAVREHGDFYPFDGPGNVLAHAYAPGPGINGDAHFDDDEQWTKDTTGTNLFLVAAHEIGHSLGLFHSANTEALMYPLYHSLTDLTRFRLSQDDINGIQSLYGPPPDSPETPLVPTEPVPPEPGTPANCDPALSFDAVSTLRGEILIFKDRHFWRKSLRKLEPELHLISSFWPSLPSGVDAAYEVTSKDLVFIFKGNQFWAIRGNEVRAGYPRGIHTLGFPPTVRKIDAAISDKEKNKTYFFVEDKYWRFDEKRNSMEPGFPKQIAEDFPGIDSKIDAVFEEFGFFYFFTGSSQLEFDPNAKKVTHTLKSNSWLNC
SMILES,IC50 [1] [nM],IC50 (Interstitial collagenase) [nM],IC50 [2] [nM],IC50 (Stromelysin-1) [nM],inhibition in vivo at 40 mg/kg (Mus musculus [3]) [%],solubility [4] [µg/mL],inhibition in vivo at 40 mg/kg (Mus musculus [5]) [%],Inhibition (Rattus norvegicus) [%]
CC(C)C[C@@H](C(=O)N[C@H](C(=O)Nc1nccs1)[C@H](C)CC/N=C(/N)NS(C)(=O)=O)[C@H](C)N(O)C=O,12,18,8.5,169,-3,> 2130,,
CCC[C@@H]([C@@H](Cc1ccc(C)s1)C(=O)N[C@@H](CCC/N=C(/N)N[N+](=O)[O-])C(=O)Nc1nccs1)N(O)C=O,,> 2500,190,79,,,,
CCC[C@@H]([C@@H](CC1CCCCC1)C(=O)N[C@@H](CCC/N=C(/N)N[N+](=O)[O-])C(=O)Nc1nccs1)N(O)C=O,8,108,55,203,-27,330,72,
CCC[C@@H]([C@@H](CC(C)C)C(=O)N[C@@H](CCCN=C(N)NS(C)(=O)=O)C(=O)Nc1nccs1)N(O)C=O,7.9,100,51,122,,> 1130,,
N/C(=N/CCC[C@H](NC(=O)[C@H](CC1CCCCC1)[C@H](CCC(F)(F)F)N(O)C=O)C(=O)Nc1nccs1)N[N+](=O)[O-],5,110,49,214,-24,54,73,
CC1CCC(C[C@@H](C(=O)N[C@@H](CCCN=C(N)NS(C)(=O)=O)C(=O)Nc2nccs2)[C@H](C(C)C)N(O)C=O)CC1 (stereo partly drawn),14,122,89,155,32,1400,,
CCC[C@@H]([C@@H](CC1CCC(C)CC1)C(=O)N[C@@H](CCC/N=C(/N)N[N+](=O)[O-])C(=O)Nc1nccs1)N(O)C=O (stereo partly drawn),9,188,115,200,-19,160,64,
CC(C)C[C@@H](C(=O)N[C@H](C(=O)Nc1nccs1)[C@H](C)CC/N=C(/N)NS(C)(=O)=O)[C@H](CCC(F)(F)F)N(O)C=O,8,52,22,17,-5,,,
CCC[C@@H]([C@@H](CC(C)C)C(=O)N[C@@H](CCC/N=C(/N)N[N+](=O)[O-])C(=O)Nc1nccs1)N(O)C=O,,34,13,31,-29,> 1600,96,30
CCC[C@@H]([C@@H](CC(C)C)C(=O)N[C@@H](CCC/N=C(/N)NS(=O)(=O)c1ccccn1)C(=O)Nc1nccs1)N(O)C=O,6,76,43,84,-28,,,
CCC[C@@H]([C@@H](CC(C)C)C(=O)N[C@H](C(=O)Nc1nccs1)[C@H](C)CCN=C(N)NS(C)(=O)=O)N(O)C=O,6,57,48,156,28,,,
CC(C)C[C@@H](C(=O)N[C@@H](CCC/N=C(/N)N[N+](=O)[O-])C(=O)Nc1nccs1)[C@H](Cc1ccccc1)N(O)C=O,,26,11,31,,,,
CC(C)C[C@@H](C(=O)N[C@H](C(=O)Nc1nccs1)[C@H](C)CC/N=C(/N)N[N+](=O)[O-])[C@H](C)N(O)C=O,7,38,19,273,-2,> 850,,
CCC[C@@H]([C@@H](Cc1ccc(C)s1)C(=O)N[C@@H](CCC/N=C(/N)NS(=O)(=O)c1ccccn1)C(=O)Nc1nccs1)N(O)C=O,11,> 2700,379,218,,,,
CC(C)C[C@@H](C(=O)N[C@H](C(=O)Nc1nccs1)[C@H](C)CC/N=C(/N)NS(C)(=O)=O)[C@H](C(C)C)N(O)C=O,35,8.1,12,49,7,,,
CCC[C@@H]([C@@H](CC1CCC(C)CC1)C(=O)N[C@@H](CCCN=C(N)NS(=O)(=O)c1ccccn1)C(=O)Nc1nccs1)N(O)C=O (stereo partly drawn),6,133,143,282,,160,,
CC1CCC(C[C@@H](C(=O)N[C@@H](CCC/N=C(/N)N[N+](=O)[O-])C(=O)Nc2nccs2)[C@H](C(C)C)N(O)C=O)CC1 (stereo partly drawn),,85,35,76,-6,210,71,
CC(C)C[C@@H](C(=O)N[C@@H](CCC/N=C(/N)NS(C)(=O)=O)C(=O)Nc1nccs1)[C@H](C(C)C)N(O)C=O,42,21,22,62,,,,
CCC[C@@H]([C@@H](CC(C)C)C(=O)N[C@H](C(=O)Nc1nccs1)[C@H](C)CC/N=C(/N)N[N+](=O)[O-])N(O)C=O,5,24,13,47,-10,,,
NC(=NCCC[C@H](NC(=O)[C@H](CC1CCCCC1)[C@H](C1CC1)N(O)C=O)C(=O)Nc1nccs1)N[N+](=O)[O-],22,144,602,1490,-3,920,56,
CC1CCC(C[C@@H](C(=O)N[C@@H](CCCN=C(N)NS(=O)(=O)c2ccccn2)C(=O)Nc2nccs2)[C@H](C(C)C)N(O)C=O)CC1 (stereo partly drawn),16,96,71,115,-9,,,
